Calls of active or inactive are those of the source. The rule behind the calls is not given here.

Experimental findings from ChEMBL document CHEMBL3244215, “Fluorinated pyrimidine nucleosides. 3. Synthesis and antitumor activity of a series of 5'-deoxy-5-fluoropyrimidine nucleosides” (J Med Chem, 1979) are described below.

The subject of data set [1] is Sarcoma-180. Kind of data set: Antitumor activity against mouse Sarcoma 180 cells allografted in CD1 mouse at 200 mg/kg, ip qd administered shortly post implantation continued for 8 days relative to vehicle-treated control. The format is functional, organism-based. Details: dose 200 mg/kg. Put shortly:
(§1)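 Compounds dissolved or suspended in H2O, given ip as 1.0 mL shortly after tumor implantation, then daily to eight doses in total. Mice killed 8 days after implantation; tumors excised and weighed. Mean tumor weight of treated mice (T) compared with that of H2O-treated controls (C), expressed as C/T index.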

The test system of data set [2] is Sarcoma-180. Kind of data set: Antitumor activity against mouse Sarcoma 180 cells allografted in CD1 mouse at 100 mg/kg, ip qd administered shortly post implantation continued for 8 days relative to vehicle-treated control. The format is functional, organism-based. Details: dose 100 mg/kg. Put shortly:
as §1

In data set [3] the test system is Sarcoma-180. Kind of data set: Antitumor activity against mouse Sarcoma 180 cells allografted in CD1 mouse at 40 mg/kg, ip qd administered shortly post implantation continued for 8 days relative to vehicle-treated control. Type of data set: functional, organism-based. Details: dose 40 mg/kg. Put shortly:
as §1

Data set [4] has as its system Sarcoma-180. Kind of data set: Antitumor activity against mouse Sarcoma 180 cells allografted in CD1 mouse at 20 mg/kg, ip qd administered shortly post implantation continued for 8 days relative to vehicle-treated control. Type of data set: functional, organism-based. Further details: dose 20 mg/kg. In a few lines:
as §1

In data set [5] the test system is Mus musculus. As to the kind of experiment: Toxicity in mouse in po dosed CD1 mouse assessed as leukopenia administered once daily starting shortly post implantation continued for 8 days relative to vehicle-treated control. Type of data set: organism-based. The following applies: in vivo, 192 h.
The subject of data set [6] is Mus musculus. As to the kind of experiment: Toxicity in mouse in po dosed CD1 mouse assessed as change in body weight administered once daily starting shortly post implantation continued for 8 days relative to vehicle-treated control. The format is organism-based. The settings on record: in vivo, 192 h.
The test system of data set [7] is Sarcoma-180. Kind of data set: Antitumor activity against mouse Sarcoma 180 cells allografted in CD1 mouse at 50 mg/kg, ip qd administered shortly post implantation continued for 8 days relative to vehicle-treated control. The format is functional, organism-based. Details: dose 50 mg/kg. In a few lines:
as §1

Data set [8] relates to Sarcoma-180. As to the kind of experiment: Antitumor activity against mouse Sarcoma 180 cells allografted in CD1 mouse at 25 mg/kg, ip qd administered shortly post implantation continued for 8 days relative to vehicle-treated control. The format is functional, organism-based. Further details: dose 25 mg/kg. Put shortly: as §1
Data set [9] relates to Sarcoma-180. Kind of data set: Antitumor activity against mouse Sarcoma 180 cells allografted in CD1 mouse at 12.5 mg/kg, ip qd administered shortly post implantation continued for 8 days relative to vehicle-treated control. The format is functional, organism-based. Details: dose 12.5 mg/kg. Put shortly:
as §1

Data set [10] concerns Sarcoma-180. As to the kind of experiment: Antitumor activity against mouse Sarcoma 180 cells allografted in CD1 mouse at 3.12 to 800 mg/kg, ip qd administered shortly post implantation for 8 days relative to vehicle-treated control. The format is functional, organism-based.

For `C[C@H]1O[C@@H](n2cc(F)c(=O)[nH]c2=O)[C@@H]2OC(C)(C)O[C@@H]21`, in the data set with Sarcoma-180 [1], the outcome was inactive.
Turning to `C[C@@H]1O[C@@H](n2cc(F)c(=O)[nH]c2=O)[C@H](O)[C@@H]1O`, the result in the data set on Sarcoma-180 [2] was inactive.
The same measure, in the same setting: in the case of `C=C1O[C@@H](n2cc(F)c(=O)[nH]c2=O)[C@H](O)[C@@H]1O` it was “inactive”; in that of `C[C@H]1O[C@@H](n2cc(F)c(N)nc2=O)[C@@H](O)[C@@H]1O`, “inactive”.
On to `C[C@H]1O[C@@H](n2cc(F)c(N)nc2=O)[C@H]2O[C@H]21`, for which the result in the data set on Sarcoma-180 [1] was inactive.
Regarding `C[C@H]1O[C@@H](n2cc(F)c(=O)[nH]c2=O)[C@@H](O)[C@H]1O`, in the data set with Sarcoma-180 [2], the result was inactive.
As for `C[C@H]1O[C@@H]2[C@@H](Oc3nc(N)c(F)c[n+]32)[C@@H]1O`, the outcome in the data set with Sarcoma-180 [1], in the data set on Sarcoma-180 [2] and in the data set on Sarcoma-180 [3] was Active. Further, the result in the data set on Sarcoma-180 [4] was inactive.
On to `C[C@H]1O[C@@H]2[C@@H](Oc3nc(=O)c(F)cn32)[C@@H]1O`, for which, in the data set on Sarcoma-180 [1], the result was inactive.
In the case of `C[C@H]1O[C@@H](n2cc(F)c(=O)[nH]c2=O)[C@@H](O)[C@@H]1O`, the outcome in the data set on Sarcoma-180 [2] was inactive.
Regarding `C[C@H]1O[C@@H](n2ccc(=O)[nH]c2=O)[C@H](O)[C@@H]1O`, in the data set with Sarcoma-180 [1], the result was inactive.
Same read-out and setting: in the case of `C[C@H]1O[C@@H](n2ccc(N)nc2=O)[C@H](O)[C@@H]1O` it was “inactive”.
Take `O=c1[nH]c(=O)n([C@H]2C[C@H](O)[C@@H](CO)O2)cc1F` [FLOXURIDINE]: the Activity entry in the data set with Mus musculus [5] and in the data set on Mus musculus [6] was “Toxic” each time.
As for `C[C@H]1O[C@@H](n2cc(F)c(N)nc2=O)[C@H](O)[C@@H]1O`, the outcome with Sarcoma-180 [1], with Sarcoma-180 [2], in the data set on Sarcoma-180 [7] and in the data set with Sarcoma-180 [8] was Active. Moreover, the outcome in the data set on Sarcoma-180 [9] was inactive.
With `C[C@H]1O[C@@H](n2cc(F)c(=O)[nH]c2=O)[C@H](O)[C@@H]1O` [DOXIFLURIDINE], the outcome with Sarcoma-180 [1], with Sarcoma-180 [2], in the data set on Sarcoma-180 [7], with Sarcoma-180 [8] and with Sarcoma-180 [10] was Active. Moreover, in the data set with Sarcoma-180 [9], the result was inactive. For the same compound, the Activity entry in the data set on Mus musculus [5] and in the data set on Mus musculus [6] was “Toxic” in each case.
